ChEMBL document CHEMBL1133502, “Thio- and oxoflavopiridols, cyclin-dependent kinase 1-selective inhibitors: synthesis and biological effects” (J Med Chem, 2000)

Tests used:
[1] = Inhibition of Mitogen-activated protein kinase; design: species or system Xenopus laevis
[2] = Inhibition of PKA kinase; design: species or system Bos taurus
How it was run: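 Bovine heart PKA (2 units) with 500 ng GST-TK fusion substrate and 25 μM [32P]ATP, in 50 mM Tris pH 7.5, 10 mM MgCl2. Incubated 1 h at 30 °C. Read-out by TCA precipitation.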

Protein kinase C (PKC) = assay: Inhibition of rat brain PKC kinase
How it was run: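 Commercial PKC assay system run at 20 μM ATP. Read-out by spotting onto p81 phosphocellulose.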

[3] = molecular target: Epidermal growth factor receptor (Homo sapiens, UniProt P00533); assay: Inhibition of Epidermal growth factor receptor
Sequence of Epidermal growth factor receptor (P00533 whole entry): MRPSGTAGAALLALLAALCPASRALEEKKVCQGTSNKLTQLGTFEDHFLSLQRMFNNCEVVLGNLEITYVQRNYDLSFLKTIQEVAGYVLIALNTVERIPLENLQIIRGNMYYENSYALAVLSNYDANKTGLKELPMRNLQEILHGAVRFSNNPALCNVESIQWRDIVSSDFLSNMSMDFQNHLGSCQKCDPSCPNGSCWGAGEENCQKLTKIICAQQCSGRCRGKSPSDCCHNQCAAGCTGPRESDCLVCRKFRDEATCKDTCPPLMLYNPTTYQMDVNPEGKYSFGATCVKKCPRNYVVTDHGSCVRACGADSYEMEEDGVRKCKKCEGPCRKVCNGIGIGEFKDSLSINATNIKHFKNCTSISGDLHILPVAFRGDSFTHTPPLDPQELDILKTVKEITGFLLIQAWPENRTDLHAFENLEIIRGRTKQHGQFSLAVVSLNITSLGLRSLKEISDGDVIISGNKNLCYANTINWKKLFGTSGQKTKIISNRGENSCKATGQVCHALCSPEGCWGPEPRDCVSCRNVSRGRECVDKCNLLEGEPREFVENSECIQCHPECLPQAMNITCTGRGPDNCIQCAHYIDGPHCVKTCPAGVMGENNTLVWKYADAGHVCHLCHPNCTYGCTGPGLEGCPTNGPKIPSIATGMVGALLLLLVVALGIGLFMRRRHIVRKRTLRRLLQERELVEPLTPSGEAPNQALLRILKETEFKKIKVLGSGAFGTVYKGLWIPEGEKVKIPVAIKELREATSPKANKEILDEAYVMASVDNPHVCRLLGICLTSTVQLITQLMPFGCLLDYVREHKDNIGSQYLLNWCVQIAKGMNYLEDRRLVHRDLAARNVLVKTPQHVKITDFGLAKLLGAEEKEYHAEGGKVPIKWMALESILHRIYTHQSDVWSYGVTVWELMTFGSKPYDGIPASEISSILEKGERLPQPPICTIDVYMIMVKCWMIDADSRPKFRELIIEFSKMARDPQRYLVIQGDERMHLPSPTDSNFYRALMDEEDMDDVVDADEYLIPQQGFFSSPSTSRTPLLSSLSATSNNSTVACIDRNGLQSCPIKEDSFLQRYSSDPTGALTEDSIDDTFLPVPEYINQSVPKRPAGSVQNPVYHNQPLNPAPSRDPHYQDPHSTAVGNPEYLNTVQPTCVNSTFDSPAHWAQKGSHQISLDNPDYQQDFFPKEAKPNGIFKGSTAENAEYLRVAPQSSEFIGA

[4] = molecular target: Cyclin-dependent kinase 2/cyclin E (Homo sapiens, UniProt P24941); assay: Inhibition of Cyclin-dependent kinase 2-cyclin E; assay type: protein-complex assay
[5] = molecular target: Cyclin-dependent kinase 1/cyclin B1 (Homo sapiens, UniProt P06493); assay type: protein-complex assay
Sequence of Cyclin-dependent kinase 1/cyclin B1 (P06493 whole entry): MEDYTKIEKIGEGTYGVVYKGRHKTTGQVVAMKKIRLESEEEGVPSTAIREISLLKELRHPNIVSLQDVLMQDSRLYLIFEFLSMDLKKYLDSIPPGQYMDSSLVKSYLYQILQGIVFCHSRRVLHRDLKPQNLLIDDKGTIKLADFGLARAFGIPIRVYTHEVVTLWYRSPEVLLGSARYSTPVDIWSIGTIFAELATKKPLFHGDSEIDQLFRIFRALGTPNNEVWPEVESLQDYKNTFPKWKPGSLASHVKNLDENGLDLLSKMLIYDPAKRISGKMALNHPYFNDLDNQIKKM
Sequence of Cyclin-dependent kinase 1/cyclin B1 (P14635 whole entry, further chain): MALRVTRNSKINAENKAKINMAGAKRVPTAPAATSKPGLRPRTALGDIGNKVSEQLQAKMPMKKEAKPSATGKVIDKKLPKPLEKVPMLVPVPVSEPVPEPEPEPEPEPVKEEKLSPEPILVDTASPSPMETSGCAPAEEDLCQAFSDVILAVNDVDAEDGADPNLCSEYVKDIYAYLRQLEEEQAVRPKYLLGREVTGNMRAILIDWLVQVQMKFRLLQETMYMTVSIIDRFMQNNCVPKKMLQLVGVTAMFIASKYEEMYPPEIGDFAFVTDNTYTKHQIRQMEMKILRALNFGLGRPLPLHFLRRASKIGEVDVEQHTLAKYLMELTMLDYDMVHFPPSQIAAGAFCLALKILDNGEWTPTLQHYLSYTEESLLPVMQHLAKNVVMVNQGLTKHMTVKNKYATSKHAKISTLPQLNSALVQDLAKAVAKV

[6] = molecular target: Cyclin-dependent kinase 4/cyclin D1 (Homo sapiens, UniProt P11802); assay: Inhibition of Cyclin-dependent kinase 4-cyclin D1; assay type: protein-complex assay
Sequence of Cyclin-dependent kinase 4/cyclin D1 (P11802 whole entry): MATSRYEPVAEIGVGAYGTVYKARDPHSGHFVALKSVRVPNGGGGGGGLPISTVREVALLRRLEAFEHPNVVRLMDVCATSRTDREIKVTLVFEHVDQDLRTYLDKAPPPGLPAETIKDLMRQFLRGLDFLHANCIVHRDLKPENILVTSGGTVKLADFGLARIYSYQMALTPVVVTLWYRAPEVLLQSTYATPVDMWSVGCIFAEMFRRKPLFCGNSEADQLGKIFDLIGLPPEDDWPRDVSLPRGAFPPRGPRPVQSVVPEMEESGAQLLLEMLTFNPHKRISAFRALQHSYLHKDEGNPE
Sequence of Cyclin-dependent kinase 4/cyclin D1 (P24385 whole entry, further chain): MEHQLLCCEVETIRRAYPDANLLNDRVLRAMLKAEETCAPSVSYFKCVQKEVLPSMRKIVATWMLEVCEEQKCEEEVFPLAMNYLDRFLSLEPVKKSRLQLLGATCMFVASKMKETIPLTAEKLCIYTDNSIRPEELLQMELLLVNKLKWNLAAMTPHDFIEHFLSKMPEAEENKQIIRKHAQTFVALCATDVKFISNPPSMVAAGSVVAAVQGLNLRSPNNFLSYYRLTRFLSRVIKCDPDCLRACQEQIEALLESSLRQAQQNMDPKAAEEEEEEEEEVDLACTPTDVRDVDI

[7] = molecular target: Cyclin-dependent kinase 2/cyclin A (Homo sapiens, UniProt P24941); assay: Inhibition of Cyclin-dependent kinase 2-cyclin A; assay type: protein-complex assay
[8] = Inhibition of Cyclin-dependent kinase 1-cyclin A; design: species or system Homo sapiens
A2780 = assay: cells; conditions: Homo sapiens
MIA PaCa-2 = assay: cells; conditions: Homo sapiens
PC-3 = assay: cells; conditions: Homo sapiens
HCT-116 = assay: cells; conditions: Homo sapiens

## CN1CC[C@H](c2c(O)cc(O)c3c(=O)cc(Oc4ccccc4Cl)oc23)[C@H](O)C1
[1]
  IC50: > 25 µM
[2]
  IC50: > 50 µM
Protein kinase C (PKC)
  IC50: > 50 µM
[3]
  IC50: > 50 µM

## CN1CCC(c2c(O)cc(O)c3c(=O)cc(Sc4ccccc4)oc23)C(O)C1 (racemic)
[4]
  IC50: 6.59 µM
[5]
  IC50: 0.44 µM
[6]
  IC50: 4.1 µM

## CN1CCC(c2c(O)cc(O)c3c(=O)cc(SC(C)(C)C)oc23)C(O)C1 (racemic)
[4]
  IC50: 1.07 µM
[5]
  IC50: 0.08 µM
[6]
  IC50: 2.07 µM

## CN1CCC(c2c(O)cc(O)c3c(O)c/c(=N\c4ccccc4)oc23)C(O)C1 (racemic)
[4]
  IC50: > 25 µM
[5]
  IC50: 16.3 µM
[6]
  IC50: > 25 µM

## CN1CCC(c2c(O)cc(O)c3c(=O)cc(N4CCCCC4)oc23)C(O)C1 (racemic)
[4]
  IC50: 9.69 µM
[5]
  IC50: 2.5 µM
[6]
  IC50: 3.7 µM

## Cc1cc(C)nc(Sc2cc(=O)c3c(O)cc(O)c(C4CCN(C)CC4O)c3o2)n1 (racemic)
[4]
  IC50: 40.4 µM
[5]
  IC50: 6.4 µM
[6]
  IC50: 82.5 µM

## CCSc1cc(=O)c2c(O)cc(O)c(C3CCN(C)CC3O)c2o1 (racemic)
[4]
  IC50: 3.93 µM
[5]
  IC50: 0.46 µM
[6]
  IC50: 2.06 µM

## CN1CC[C@H](c2c(O)cc(O)c3c(=O)cc(Sc4ccccc4Cl)oc23)[C@H](O)C1 (stereo in doubt; 16)
[4]
  IC50: 2.1 µM
[7]
  IC50: 1.5 µM
[8]
  IC50: 0.16 µM
[5]
  IC50: 0.11 µM
[6]
  IC50: 16.2 µM
[1]
  IC50: > 25 µM
[2]
  IC50: > 50 µM
Protein kinase C (PKC)
  IC50: 16.1 µM
[3]
  IC50: > 50 µM
A2780
  IC50: 0.87 µM
MIA PaCa-2
  IC50: 0.03 µM
PC-3
  IC50: 0.02 µM
HCT-116
  IC50: 0.21 µM

## CN1CC[C@H](c2c(O)cc(O)c3c(=O)cc(Sc4ccccc4Cl)oc23)[C@H](O)C1 (stereo in doubt; 21)
[4]
  IC50: 4.4 µM
[5]
  IC50: 6.1 µM
[6]
  IC50: > 25 µM

## CN1CC[C@H](c2c(O)cc(O)c3c(=O)cc(-c4ccccc4Cl)oc23)[C@H](O)C1 [ALVOCIDIB]
[8]
  IC50: 0.05 µM
[1]
  IC50: 19 µM
[2]
  IC50: > 50 µM
Protein kinase C (PKC)
  IC50: 14 µM

## COC(=O)[C@@]1(Cc2ccc(O)c(CC=C(C)C)c2)OC(=O)C(O)=C1c1ccc(O)cc1 [BUTYROLACTONE I]
[6]
  IC50: 1000 µM
[1]
  IC50: 94 µM
[2]
  IC50: 260 µM
Protein kinase C (PKC)
  IC50: 160 µM
[3]
  IC50: 590 µM

## Cn1cnc2c(NCc3ccccc3)nc(NCCO)nc21 [OLOMOUCINE]
[1]
  IC50: 30 µM
[2]
  IC50: 2000 µM
Protein kinase C (PKC)
  IC50: 1000 µM
